In ChEMBL document CHEMBL1159049, “Novel small molecule bradykinin B1 receptor antagonists. Part 3: hydroxyurea derivatives” (Bioorg Med Chem Lett, 2010):
In brackets after ≈: the same amount, converted by molar mass. Each block holds one molecule with its values, some of them ahead of it.

Tests used:
B1 bradykinin receptor = target: T1, B1 bradykinin receptor (Homo sapiens, UniProt P46663); experiment: Antagonist activity at bradykinin B1 receptor in human IMR90 cells assessed as inhibition of des-Arg-bradykinin-mediated calcium mobilization; type: functional, cell-based, IMR-90; conditions: in the assay text read “des-Arg-kallidin-mediated” for “des-Arg-bradykinin-mediated”
T1 sequence (P46663 whole entry): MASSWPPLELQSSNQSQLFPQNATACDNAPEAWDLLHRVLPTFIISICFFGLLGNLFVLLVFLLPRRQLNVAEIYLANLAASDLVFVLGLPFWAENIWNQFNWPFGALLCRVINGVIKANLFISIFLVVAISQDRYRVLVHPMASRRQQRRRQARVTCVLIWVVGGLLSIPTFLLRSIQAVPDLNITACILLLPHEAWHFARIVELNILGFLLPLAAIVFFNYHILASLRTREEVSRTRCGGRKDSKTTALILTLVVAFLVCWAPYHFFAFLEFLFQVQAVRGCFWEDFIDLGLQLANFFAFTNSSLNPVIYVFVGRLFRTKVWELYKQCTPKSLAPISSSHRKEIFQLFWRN
Summary of the method: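 Human lung fibroblast IMR-90 cells pretreated with IL-1 beta; B1 receptor functional activity read as inhibition of DAKD-mediated calcium mobilization (CAM assay). Values are the numerical average of at least two experiments.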

[1] = Clearance in Wistar rat at 1 mg/kg, iv […]; type: ADME, organism-based; conditions: in vivo
Summary of the method: (§1)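 Male Wistar rats dosed at 1 mg/kg iv (group 1) and 1 mg/kg po (group 2). Plasma aliquots precipitated with methanol containing a structural analogue as internal standard, then analyzed by HPLC-MS/MS for time/concentration values. PK parameters (terminal t1/2, CL, F) derived from these profiles.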

[2] = Oral bioavailability in Wistar rat at 1 mg/kg; type: ADME, organism-based; conditions: in vivo; summary of the method: as §1
[3] = Half life in Wistar rat at 1 mg/kg, iv […]; type: ADME, organism-based; conditions: in vivo; summary of the method: as §1
[4] = Metabolic stability in human liver microsomes after 1 hr; type: ADME, Microsome; conditions: read-out: Stability
Summary of the method: (§2)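 Incubation with human or rat liver microsomes for 1 h; percent parent remaining reported.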

[5] = Compound remaining in PBS buffer after 5 days; type: physicochemical; conditions: read-out: Stability
Summary of the method: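 Chemical stability: compound incubated in PBS buffer at 50 °C for 5 days; percent remaining determined.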

[6] = Apparent permeability from basolateral to apical side of human Caco-2 cell; type: ADME, cell-based
Summary of the method: (§3)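 Bidirectional permeability through Caco-2 cell monolayers; Papp measured apical-to-basolateral and basolateral-to-apical, with efflux ratio taken as B–A over A–B.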

[7] = Metabolic stability in rat liver microsomes after 1 hr; type: ADME, Microsome; conditions: read-out: Stability; summary of the method: as §2
Caco-2 = experiment: Ratio of permeability from basolateral to apical side to apical to basolateral side in human Caco-2 cells; type: ADME, cell-based; summary of the method: as §3
[8] = Apparent permeability from apical to basolateral side of human Caco-2 cell; type: ADME, cell-based; summary of the method: as §3
Hepatocyte = experiment: Cytotoxicity against human hepatocytes; type: cell-based
Summary of the method: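 Cell viability in plateable cryopreserved human hepatocytes exposed to a range of concentrations up to 100 µM for 24 h at 37 °C; resazurin substrate, resorufin product detected by fluorimetry.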

Homo sapiens = species on record: Homo sapiens; experiment: Protein binding in human plasma; conditions: read-out: PPB (converted)
[9] = Aqueous Solubility in PBS buffer; type: physicochemical

SMILES: Cc1nc(-c2c(F)cc(Cl)cc2-c2ccc(CNC(=O)N(C)O)cc2)no1
IC50 (B1 bradykinin receptor): > 100 nM

SMILES: Cn1nnc(-c2c(F)cc(Cl)cc2-c2cnc(CNC(=O)NO)c(F)c2)n1
IC50 (B1 bradykinin receptor): 59 nM

SMILES: CC(C)N(O)C(=O)NCc1ncc(-c2cc(Cl)cc(F)c2-c2nnn(C)n2)cc1F
IC50 (B1 bradykinin receptor): 1 nM

SMILES: CN(O)C(=O)NCc1ncc(-c2cc(Cl)cc(F)c2-c2nnn(C)n2)cc1F
IC50 (B1 bradykinin receptor): 17 nM

SMILES: Cc1nc(-c2c(F)cccc2-c2cnc([C@@H](C)NC(=O)N(C)O)c(F)c2)no1
IC50 (B1 bradykinin receptor): 31 nM

SMILES: Cn1nnc(-c2c(F)cc(Cl)cc2-c2cnc(CNC(=O)N(O)C3CCCC3)c(F)c2)n1
IC50 (B1 bradykinin receptor): 0.8 nM

SMILES: Cc1nc(-c2c(F)cc(Cl)cc2-c2cnc([C@@H](C)NC(=O)N(C)O)c(C)c2)no1
IC50 (B1 bradykinin receptor): 3.6 nM

SMILES: Cc1nc(-c2c(F)cc(Cl)cc2-c2cnc(CNC(=O)N(C)O)c(F)c2)no1
IC50 (B1 bradykinin receptor): 17 nM

SMILES: CCN(O)C(=O)NCc1ncc(-c2cc(Cl)cc(F)c2-c2nnn(C)n2)cc1F
IC50 (B1 bradykinin receptor): 4.6 nM

SMILES: Cc1nc(-c2c(Cl)cc(Cl)cc2-c2cnc([C@@H](C)NC(=O)N(C)O)c(F)c2)no1
IC50 (B1 bradykinin receptor): 2.3 nM

Continued by falling IC50 (B1 bradykinin receptor), values first:

IC50 (B1 bradykinin receptor): 32 nM
SMILES: Cc1nc(-c2c(F)cc(Cl)cc2-c2ccc(CNC(=O)N(C)O)c(F)c2)no1

IC50 (B1 bradykinin receptor): 3.9 nM
SMILES: Cn1nnc(-c2c(F)cc(Cl)cc2-c2cnc(CNC(=O)N(O)C3CCCCC3)c(F)c2)n1

IC50 (B1 bradykinin receptor): 1.4 nM
SMILES: Cn1nnc(-c2c(F)cc(Cl)cc2-c2cnc(CNC(=O)N(O)C(C)(C)C)c(F)c2)n1

clearance [1]: 58 mL/min/kg | bioavailability [2]: 8% | IC50 (B1 bradykinin receptor): 1.2 nM | half-life [3]: 12 min
SMILES: Cc1nc(-c2c(F)cc(Cl)cc2-c2cnc([C@@H](C)NC(=O)N(C)O)c(F)c2)no1

clearance [1]: 8 mL/min/kg | bioavailability [2]: 86% | IC50 (B1 bradykinin receptor): 0.5 nM | half-life [3]: 80 min
SMILES: Cn1nnc(-c2c(F)cc(Cl)cc2-c2cnc(CNC(=O)N(O)C(CF)CF)c(F)c2)n1

remaining at 1 h [4]: 61% | remaining at 120 h [5]: > 99% | clearance [1]: 13 mL/min/kg | Papp B→A [6]: 43 ×10⁻⁶ cm/s | bioavailability [2]: 78% | IC50 (B1 bradykinin receptor): 0.19 nM | remaining at 1 h [7]: 84% | half-life [3]: 47 min | Ratio (Caco-2): < 3 | Papp A→B [8]: 24 ×10⁻⁶ cm/s | fraction unbound (Homo sapiens): 0.013 | solubility [9]: 39 µM (≈ 20 µg/mL)
SMILES: Cn1nnc(-c2c(F)cc(Cl)cc2-c2cnc(CNC(=O)N(O)C3CCC(F)(F)CC3)c(F)c2)n1
Activity (Hepatocyte): Non-toxic
